These results are taken from ChEMBL document CHEMBL1122058, “Agents for the treatment of brain injury. 1. (Aryloxy)alkanoic acids” (J Med Chem, 1982).

The species entered for series [1] is Rattus norvegicus. Kind of series: Relative salidiuretic efficacy was scored in Rat; Marginal. The format is functional, organism-based. The note with it: Urine.
Series [2] in a line: Dissociation constant (pKa) (determined in 30% EtOH). Type of series: physicochemical.
The species named for series [3] is Felis catus. In words: In vitro inhibition of HCO3- stimulated swelling in cat cerebrocortical tissue slice. Type of series: functional. Conditions: read-out: I 50. In short, it runs like this: (§1)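 Cat cerebral cortex slices (~150 mg, 0.5 mm) incubated aerobically 60 min at 37 °C in K+-rich (27 mM) Hepes-buffered saline-glucose with test compound as Na salt. HCO3- (NaHCO3 or TEAB) added from sidearm at 20 min to 10 mM final; HCO3- flasks gassed with 2.5% CO2/97.5% O2. Swelling by reweighing; Na+/K+ by flame photometry, Cl- by amperometric titration. Units: per g initial fresh weight; means ± SE, Student's t test.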

The species named for series [4] is Canis familiaris. In words: Relative salidiuretic efficacy was scored in dog; Marginal. Type of series: functional, organism-based. Conditions: Canis lupus familiaris; Urine.
Series [5] in a line: Distribution coefficient (D %) between octanol and buffer of pH 7.4. Type of series: physicochemical. The note with it: octanol/water.
The species named for series [6] is Rattus norvegicus. In words: Relative salidiuretic efficacy was scored in Rat; weak. The format is functional, organism-based. Conditions: Urine.
The species entered for series [7] is Rattus norvegicus. Kind of series: Relative salidiuretic efficacy was scored in Rat; inactive. The format is functional, organism-based. The note with it: Urine.
The species named for series [8] is Canis familiaris. Kind of series: Relative salidiuretic efficacy was scored in dog; weak. The format is functional, organism-based. The note with it: Canis lupus familiaris; Urine.
For series [9], the species on record is Pan troglodytes. Kind of series: Relative salidiuretic efficacy was scored in chimpanzee; weak. The format is functional, organism-based. The note with it: Urine.
The species named for series [10] is Felis catus. Kind of series: In vitro inhibition of HCO3- stimulated swelling in cat cerebrocortical tissue slice; At no concentration was swelling inhibited 100%. Type of series: functional. The note with it: read-out: I 50. In short, it runs like this: as §1
For series [11], the species on record is Pan troglodytes. Kind of series: Relative salidiuretic efficacy was scored in chimpanzee; moderate. Type of series: functional, organism-based. Conditions: Urine.
Series [12] is filed under the species Canis familiaris. Kind of series: Relative salidiuretic efficacy was scored in dog; moderate. Type of series: functional, organism-based. The note with it: Canis lupus familiaris; Urine.
Series [13] is filed under the species Rattus norvegicus. Kind of series: Relative salidiuretic efficacy was scored in Rat; moderate. The format is functional, organism-based. The note with it: Urine.
The species entered for series [14] is Canis familiaris. In words: Relative salidiuretic efficacy was scored in dog; very marked. Type of series: functional, organism-based. Conditions: Canis lupus familiaris; Urine.
Series [15] is filed under the species Pan troglodytes. In words: Relative salidiuretic efficacy was scored in chimpanzee; very marked. The format is functional, organism-based. The note with it: Urine.
For series [16], the system named is Felis catus. Kind of series: Mortality of animals recorded as the number of animals dead out of the total animals (39) taken for the study at dose 1 mg/kg. Type of series: functional. In short, it runs like this: (§2)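 Adult conditioned cats (2.5–4 kg) under iv methohexital (13.25 mg/kg, plus 2.75 mg/kg if needed) received machine-induced acceleration/deceleration head injury. Forty min later they were paralysed with gallamine and ventilated with 6% O2/94% N2 for 60 min (arterial pO2 23 ± 1 torr). Drug was given iv 20 min post-injury, before hypoxemia. Mortality was scored as dead/total, chi-square tested.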

Series [17] is filed under the species Homo sapiens. Kind of series: Relative salidiuretic efficacy was scored in human; very marked. The format is functional, organism-based. Conditions: Urine.
Series [18] is filed under the species Rattus norvegicus. In words: Relative salidiuretic efficacy was scored in Rat; very marked. The format is functional, organism-based. The note with it: Urine.
Series [19] is filed under the species Canis familiaris. In words: Relative salidiuretic efficacy was scored in dog; marked. Type of series: functional, organism-based. The note with it: Canis lupus familiaris; Urine.
Series [20] has as its system Felis catus. Kind of series: Mortality of animals recorded as the number of animals dead out of the total animals (22) taken for the study at dose 1 mg/kg. Type of series: functional. In short, it runs like this: as §2
The species named for series [21] is Pan troglodytes. In words: Relative salidiuretic efficacy was scored in chipanze; weak. The format is functional, organism-based. The note with it: Urine.
Series [22] is filed under the species Homo sapiens. Kind of series: Relative salidiuretic efficacy was scored in human; moderate. Type of series: functional, organism-based. The note with it: Urine.
The species named for series [23] is Canis familiaris. In words: Relative salidiuretic efficacy was scored in dog; inactive. Type of series: functional, organism-based. Conditions: Canis lupus familiaris; Urine.

In general, pKa refers to the negative logarithm of the acid dissociation constant. A low value points to a group that gives up its proton readily.

The source made the active and inactive calls. The rule behind the calls is not given here.

As to `C[C@@]1(C2CCCC2)Cc2cc(OCCCC(=O)O)c(Cl)c(Cl)c2C1=O`, the Relative salidiuretic activity entry in the series filed under Rattus norvegicus [1] and in the series filed under Canis familiaris [4] was “inactive” in each case. Moreover, the pKa in series [2] came to 5.7. For the same compound, the IC50 in the series filed under Felis catus [3] was determined as 250 nM. The compound also displayed a Distribution in series [5] of 99%.

For the compound `CCCC[C@]1(C2CCCC2)Cc2cc(OCC(=O)O)c(Cl)c(Cl)c2C1=O`, in [2], the pKa came to 3.9. In addition, the Relative salidiuretic activity entry in the series listed under Rattus norvegicus [6] is “weak”. For the same compound, in the series filed under Felis catus [3], the IC50 stood at 0.3 nM. This compound also displayed a Distribution in series [5] of 99%.

Consider `CCC(C)C(=O)c1ccc(OCC(=O)O)c(Cl)c1Cl` (stereo unspecified), for which the Relative salidiuretic activity entry in the series filed under Rattus norvegicus [7] was “inactive”. In addition, the Relative salidiuretic activity entry in the series filed under Canis familiaris [8] and in the series filed under Pan troglodytes [9] was “weak” throughout. This compound came in with a pKa in [2] of 3.5. Moreover, the IC50 in the series filed under Felis catus [3] was determined as 500 nM. Also, the Distribution in series [5] was 96%.

In series [2], `CCCCC1(C2CCCC2)Cc2cc(OCC(=O)O)c(Cl)c(Cl)c2C1=O` (racemic) registered a pKa of 3.9. In addition, the Relative salidiuretic activity result in the series filed under Rattus norvegicus [6] is “weak”. In addition, the IC50 in the series filed under Felis catus [3] was determined as 3 nM. Moreover, the Distribution in series [5] is 99%.

For the compound `CCCC[C@@]1(C2CCCC2)Cc2cc(OCCCC(=O)O)c(Cl)c(Cl)c2C1=O`, the Relative salidiuretic activity result in the series filed under Rattus norvegicus [7] is “inactive”. The compound also gave a pKa in [2] of 4.4. This compound also had a Distribution in [5] of 99.9%.

Turning to `CC1(C2CCCC2)Cc2cc(OC/C=C/CC(=O)O)c(Cl)c(Cl)c2C1=O` (racemic), in series [2], the pKa came out at 5.1. Moreover, in the series filed under Felis catus [3], the IC50 was above 40000 nM. Also, the Distribution in series [5] is reported as 98%.

Take `CCCC1(C2CCCC2)Cc2cc(OCCCC(=O)O)c(Cl)c(Cl)c2C1=O` (racemic): the Relative salidiuretic activity result in the series filed under Rattus norvegicus [1] was “Marginal”. In the series filed under Felis catus [10], the IC50 is 8 nM. Besides, in series [2], the pKa was 4.1. In addition, the Distribution in [5] is 99.6%.

Consider `CCC1(C2CCCC2)Cc2cc(OCC(=O)O)c(Cl)c(Cl)c2C1=O` (racemic), for which the Relative salidiuretic activity result in the series filed under Pan troglodytes [11], in the series listed under Canis familiaris [12] and in the series filed under Rattus norvegicus [13] was “moderate” in each case. The compound further showed a pKa in series [2] of 3.9. Besides, in the series filed under Felis catus [3], the IC50 amounted to 1 nM. The compound further showed a Distribution in [5] of 97%.

With `C=C(CC)C(=O)c1ccc(OCC(=O)O)c(Cl)c1Cl` [ETHACRYNIC ACID], the Relative salidiuretic activity result in the series filed under Rattus norvegicus [1], in the series listed under Canis familiaris [14], in the series listed under Pan troglodytes [15] and in the series filed under Homo sapiens [17] was “Marginal” throughout. Further, in the series filed under Felis catus [3], the IC50 was determined as 1000 nM. For the same compound, the Mortality in the series on Felis catus [16] was found to be 14. In addition, the Distribution in series [5] came out at 61%.

In the case of `CC1(C2CCCC2)Cc2cc(OC3(C(=O)O)CCC3)c(Cl)c(Cl)c2C1=O` (racemic), the IC50 in the series listed under Felis catus [10] was found to be 1000 nM. The same compound returned a pKa in series [2] of 3.8. The compound also came in with a Distribution in series [5] of 98.6%.

Take `CC1(c2ccccc2)Cc2cc(OCC(=O)O)c(Cl)c(Cl)c2C1=O` (racemic) [INDACRINONE]: the Relative salidiuretic activity result in the series filed under Rattus norvegicus [18], in the series listed under Canis familiaris [19], in the series listed under Pan troglodytes [15] and in the series filed under Homo sapiens [17] was “marked” in each case. Also, the Mortality in the series with Felis catus [20] was 8. In series [2], this compound showed a pKa of 3.7. The IC50 in the series filed under Felis catus [3] stood at 1000 nM. In series [5], this compound returned a Distribution of 84%.

For `O=C(O)COc1cc2c(c(Cl)c1Cl)C(=O)C(CC1CCCC1)C2` (racemic), the Relative salidiuretic activity entry in the series listed under Pan troglodytes [21], in the series listed under Rattus norvegicus [6] and in the series listed under Canis familiaris [4] was “Marginal” in each case. In [2], this compound registered a pKa of 3.8. Moreover, the IC50 in the series filed under Felis catus [3] is 10 nM. This compound also showed a Distribution in [5] of 97%.

In the case of `CC1(Cc2ccccc2)Cc2cc(OCCCC(=O)O)c(Cl)c(Cl)c2C1=O` (racemic), the pKa in series [2] is 6.3. Moreover, in the series filed under Felis catus [3], the IC50 was above 100000 nM. The compound also displayed a Distribution in series [5] of 99.5%.

For `CC1(C2CCCC2)Cc2cc(OCc3ccc(C(=O)O)cc3)c(Cl)c(Cl)c2C1=O` (racemic), the pKa in series [2] was determined as 6.2. The IC50 in the series listed under Felis catus [3] was above 10000 nM. For the same compound, the Distribution in series [5] stood at 100%.

Regarding `CCCCC1(C2CCCC2)Cc2cc(OCCCC(=O)O)c(Cl)c(Cl)c2C1=O` (racemic), the Relative salidiuretic activity result in the series listed under Rattus norvegicus [7] is “inactive”. In series [2], this compound showed a pKa of 4.4. Moreover, in the series listed under Felis catus [3], the IC50 was determined as 4 nM. In addition, the Distribution in series [5] came to 99.8%.

Consider `O=C(O)COc1cc2c(c(Cl)c1Cl)C(=O)C(C1CCCC1)C2` (racemic), for which the Relative salidiuretic activity entry in the series listed under Canis familiaris [12], in the series filed under Homo sapiens [22], in the series listed under Rattus norvegicus [6] and in the series listed under Pan troglodytes [9] was “moderate” each time. In [2], the pKa was determined as 3.9. In addition, the IC50 in the series filed under Felis catus [3] is 10000 nM. This compound also gave a Distribution in [5] of 83%.

Take `CCC1(C2CCCC2)Cc2cc(OCCCC(=O)O)c(Cl)c(Cl)c2C1=O` (racemic): the Relative salidiuretic activity result in the series filed under Rattus norvegicus [1] is “Marginal”. Besides, the pKa in series [2] turned out to be 3.8. For the same compound, the IC50 in the series listed under Felis catus [3] was above 10 nM. The compound also yielded a Distribution in series [5] of 98.7%.

Regarding `CC1(Cc2ccccc2)Cc2cc(OCC(=O)O)c(Cl)c(Cl)c2C1=O` (racemic), the Relative salidiuretic activity result in the series filed under Pan troglodytes [11], in the series filed under Rattus norvegicus [1] and in the series filed under Canis familiaris [4] was “Marginal” each time. The compound also yielded a pKa in series [2] of 3.8. The IC50 in the series listed under Felis catus [3] was found to be 1 nM. The same compound had a Distribution in series [5] of 91%.

For `CC(C)(Oc1cc2c(c(Cl)c1Cl)C(=O)C(C)(C1CCCC1)C2)C(=O)O` (racemic), in series [2], the pKa was 3.7. In addition, the IC50 in the series filed under Felis catus [3] is above 100000 nM. In addition, the Distribution in series [5] turned out to be 98.6%.

Turning to `CCCC[C@]1(C2CCCC2)Cc2cc(OCCCC(=O)O)c(Cl)c(Cl)c2C1=O`, the Relative salidiuretic activity entry in the series listed under Rattus norvegicus [7] is “inactive”. Also, in series [2], the pKa was 4.4. The IC50 in the series filed under Felis catus [3] was 1000 nM. The compound further showed a Distribution in series [5] of 99.9%.

Turning to `CC1(c2ccccc2)Cc2cc(OCCCC(=O)O)c(Cl)c(Cl)c2C1=O` (racemic), the Relative salidiuretic activity result in the series filed under Canis familiaris [23] was “inactive”. The pKa in [2] turned out to be 6.4. This compound yielded a Distribution in series [5] of 99%.

`NS(=O)(=O)c1cc(C(=O)O)c(NCc2ccco2)cc1Cl` [FUROSEMIDE]: the Relative salidiuretic activity entry in the series filed under Canis familiaris [14], in the series filed under Rattus norvegicus [18], in the series filed under Pan troglodytes [15] and in the series filed under Homo sapiens [17] was “Active” in each case. For the same compound, the IC50 in the series filed under Felis catus [3] was 10000 nM. The Distribution in series [5] is 28%.

In turn, `CCCC[C@@]1(C2CCCC2)Cc2cc(OCC(=O)O)c(Cl)c(Cl)c2C1=O` yielded a pKa in series [2] of 3.9. Further, the Relative salidiuretic activity entry in the series listed under Rattus norvegicus [6] is “weak”. The IC50 in the series filed under Felis catus [3] is 50000 nM. Also, in [5], the Distribution was 99%.
